The source of these data is article PMC6363535 (Journal of pharmaceutical and biomedical analysis, 2018).

Values after ≈ are worked out from the molar mass of the structure shown.

Series [1] has as its system mAb 2G11G4. Kind of series: indirect competitive ELISA. In kind it is binding, mouse. Particulars: for Cross reactivity: (IC50 of dihydroartemisinin/IC50 of the other compound) × 100; for IC50: icELISA, mAb 2G11G4, coating antigen 9-O-succinyldihydroartemisinin-OVA. On the technique in general: An ELISA detects its analyte on a solid surface through an enzyme-linked reagent.

In series [2] the test system is mAb 2G11G4. Kind of series: colloidal gold-based lateral flow immunoassay. In kind it is binding, mouse. Particulars: for dipstick cross-reaction: drug concentration less than 100 ng/mL; for dipstick test line: standards at 100 ng/mL; for dipstick inhibition: standards at 500 ng/mL. An outline of the steps: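 Anti-DHA mAb adsorbed onto 30 nm colloidal gold at pH 7.8, blocked with BSA, pelleted and resuspended in 0.01 M PBS pH 7.0. Gold-mAb was used at 30 μg/mL. Capture lines on nitrocellulose were 9-O-succinyl-DHA-BSA (1 mg/mL, test) and goat anti-mouse IgG (0.4 mg/mL, control), 5 mm apart. Aqueous DHA standards were 0–100 ng/mL. Indicator range is the lowest concentration at which the test line disappears visually.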

For series [3] the following is noted: general statement, no reference given; cited from earlier work.
Series [4] concerns artemisinin antibody developed earlier. Particulars: cited from earlier work.
The subject of series [5] is mAb 3D82G7. Particulars: cited from earlier work.
A short description of series [6]: time course of DHA degradation in malaria culture, measured by icELISA. Format: in vitro ADME, Plasmodium falciparum.
For series [7] the following is noted: buffer solution (pH=7.4); cited from earlier work.

What is called IC50 is the concentration at which inhibition is half-maximal. Low readings indicate inhibition by little substance, high ones a need for much substance. `CO[C@H]1O[C@@H]2O[C@@]3(C)CC[C@H]4[C@H](C)CC[C@@H]([C@H]1C)[C@@]24OO3` [Artemether]: in series [1], the Cross reactivity was less than 0.02% and the IC50 was greater than 20 µg/mL. Besides, in series [2], the dipstick cross-reaction result is on record as “did not cross-react”, the dipstick test line entry was “showed obvious color” and the dipstick inhibition result was “no inhibition”. In series [3], the water solubility entry is reported as “poor water solubility”.

`C[C@@H]1CC[C@H]2[C@@H](C)C(=O)O[C@@H]3O[C@@]4(C)CC[C@@H]1[C@]32OO4` [Artemisinin]: in series [1], the Cross reactivity is on record as 52.3% and the IC50 is 0.00222 µg/mL (≈ 0.00786 µM). Also, in series [2], the dipstick cross-reaction entry was “did not cross-react”, the dipstick test line entry was “showed obvious color” and the dipstick inhibition entry is given as “different degrees of inhibition”. Also, the water solubility entry in series [3] is on record as “poor water solubility”.

In series [1], `CCN(CC)CCCC(C)Nc1ccnc2cc(Cl)ccc12` (stereo not drawn) [Chloroquine] showed an IC50 greater than 20 µg/mL.

For the molecule `CCCCN(CCCC)CC(O)c1cc(Cl)cc2c1-c1ccc(Cl)cc1/C2=C/c1ccc(Cl)cc1` (stereo not drawn) [Lumefantrine], in series [1], the Cross reactivity was less than 0.02% and the IC50 is greater than 20 µg/mL.

For `C[C@H]1[C@H](OC(=O)CCC(=O)O)O[C@@H]2O[C@@]3(C)CC[C@H]4[C@H](C)CC[C@@H]1[C@@]24OO3` [Artesunate], in series [1], the Cross reactivity was 1.6% and the IC50 turned out to be 0.0704 µg/mL (≈ 0.183 µM). In addition, the Cross reactivity result in series [1] (listed as artesunate) is listed as “low or no cross reactivity”. In addition, in series [2], the dipstick cross-reaction entry is given as “did not cross-react”, the dipstick test line result is listed as “showed obvious color” and the dipstick inhibition entry is “different degrees of inhibition”. The cross-reactivity in series [4] was 650%. In addition, in series [5], the cross-reactivity is reported as 460%.

In the case of `CCN(CC)Cc1cc(Nc2ccnc3cc(Cl)ccc23)ccc1O` [Amodiaquine], in series [1], the Cross reactivity is less than 0.02% and the IC50 was greater than 20 µg/mL.

In series [1], `Clc1ccc2c(N3CCN(CCCN4CCN(c5ccnc6cc(Cl)ccc56)CC4)CC3)ccnc2c1` [Piperaquine] showed a Cross reactivity of less than 0.02% and an IC50 greater than 20 µg/mL.

In general, half-life refers to how long it takes for the measured level to halve. As for `C[C@H]1[C@@H](O)O[C@@H]2O[C@@]3(C)CC[C@H]4[C@H](C)CC[C@@H]1[C@@]24OO3` [Dihydroartemisinin], the Cross reactivity in series [1] is listed as 100%. Besides, the “working range (IC20 – IC80)” value in series [1] (DHA concentration causing 20–80% inhibition of the signal) was 0.00026 to 0.00487 µg/mL. In series [1], this molecule showed an IC50 of 0.00116 µg/mL (≈ 0.00408 µM). Further, the half-life at 200 nM is 3.64 ± 0.48 h in series [6] (Plasmodium falciparum), 5.56 ± 0.87 h in series [6] (culture medium only (no cells)) and 4.55 ± 0.69 h in series [6] (red blood cells in culture medium at 5% hematocrit). Besides, the “DHA concentration after 12 h of incubation” value in series [6] (parasite culture at 5% parasitemia, starting concentration 200 nM) is less than 4 nM. The “indicator range (lowest concentration at which the test line was not visible)” value in series [2] (dipstick, serially diluted standard DHA) lay within 50 to 100 ng/mL. For the same molecule, in series [7], the half-life was 5.5 h.
